Data: ChEMBL document CHEMBL4028848, “Discovery of N-{4-[5-(4-Fluorophenyl)-3-methyl-2-methylsulfanyl-3H-imidazol-4-yl]-pyridin-2-yl}-acetamide (CBS-3595), a Dual p38α MAPK/PDE-4 Inhibitor with Activity against TNFα-Related Diseases” (J Med Chem, 2017)
Active and inactive are the calls of the source. No cut-off for these calls is given here.

Experiments:
[1] = target: T1, Mitogen-activated protein kinase 14 (Homo sapiens, UniProt Q16539); assay: Inhibition of p38alpha MAPK (unknown origin) by beta-galactosidase enzyme complementation assay
T1 sequence (Q16539 whole entry): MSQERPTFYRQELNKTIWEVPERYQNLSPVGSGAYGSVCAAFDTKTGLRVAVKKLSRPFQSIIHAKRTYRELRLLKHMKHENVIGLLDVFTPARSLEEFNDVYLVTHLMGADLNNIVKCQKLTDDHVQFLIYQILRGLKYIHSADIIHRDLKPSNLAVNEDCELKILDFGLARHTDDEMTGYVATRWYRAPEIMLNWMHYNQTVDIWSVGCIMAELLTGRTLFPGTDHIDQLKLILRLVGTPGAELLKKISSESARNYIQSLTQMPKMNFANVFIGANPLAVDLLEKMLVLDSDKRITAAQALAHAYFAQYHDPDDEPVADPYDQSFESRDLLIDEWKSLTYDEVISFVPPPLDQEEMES

Homo sapiens [2] = species on record: Homo sapiens; assay: Inhibition of PDE4 in LPS-stimulated human whole blood assessed as decrease in leukotriene B4 level in plasma
Mus musculus = assay: Antiarthritic activity in human TNF transgenic mouse model assessed as reduction in cartilage damage at 20 to 50 mg/kg/day, po for 10 weeks; assay type: functional, organism-based
How it was run: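 Heterozygous human TNF transgenic mice (8 per group) were dosed orally for ten weeks with 20 or 50 mg/kg/day as a methylcellulose suspension, alongside vehicle and infliximab i.p. controls. Joint swelling and grip strength were scored weekly, and hind paws were examined histologically at the end.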

Lymphocyte [3] = assay: Clastogenicity in human lymphocytes in absence of S9 fraction by microneucleus test; assay type: toxicity, cell-based
How it was run: (§1)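 Cytogenetic clastogenicity assay in cultured human lymphocytes, run with and without S9 mix.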

Rattus norvegicus [4] = assay: Toxicity in Sprague-Dawley rat assessed as premature death at 15 to 150 mg/kg, po administered via gavage for 28 days followed by 2 weeks off without dosing; assay type: organism-based; conditions: in vivo
How it was run: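 Sprague–Dawley rats, 10–16 per group, 144 in total. Daily dosing for 28 days with vehicle or 15, 50 or 150 mg/kg; the top dose came from a range-finding study. Six males and six females from the control and high-dose groups were followed through a further 2-week treatment-free period. Clinical signs and histopathology recorded.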

[5] = Cmax in male Sprague-Dawley rat at 30 mg/kg, po by LC-MS/MS analysis; assay type: ADME, organism-based; design: dose 30 mg/kg, route oral; conditions: in vivo
Cynomolgus monkey = assay: Toxicity in cynomolgus monkey assessed as whitish vomiting at 6 to 20 mg/kg, po; assay type: organism-based, Macaca fascicularis; conditions: in vivo
Homo sapiens [6] = species on record: Homo sapiens; assay: Inhibition of p70S6K (unknown origin) at 10 uM relative to control
Salmonella typhimurium = assay: Genotoxicity in Salmonella typhimurium in presence of S9 fraction by Ames test; assay type: toxicity; conditions: salmonella enterica subsp. enterica serovar typhimurium
How it was run: (§2)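 Bacterial reverse mutation (Ames) test in S. typhimurium and E. coli strains, run with and without S9 mix.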

Serum = assay: Drug uptake in male Lewis rat serum at 10 mg/kg, po by LC-MS/MS analysis; assay type: ADME, organism-based; conditions: in vivo
How it was run: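 Male Lewis rats were dosed orally at 10 mg/kg 1 h before an i.v. LPS challenge of 0.1 mg/kg. Serum drug concentration was measured 1.5 h after LPS.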

Rattus norvegicus [7] = assay: Antiarthritic activity in Lewis rat assessed as change in paw volume at 25 mg/kg, po bid administered for 10 days; assay type: functional, organism-based
How it was run: (§3)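 Collagen-induced arthritis in male Lewis rats (5–6 per group). Groups received vehicle, dexamethasone 1 mg/kg, test item 50 mg/kg once daily, or 25 mg/kg twice daily for 10 days. Body weight, arthritic score and paw volume were monitored, and serum COMP was measured at the end.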

[8] = Drug metabolism in human primary hepatocytes assessed as CBS-3846 formation at 10 to 100 uM; assay type: ADME, cell-based, Hepatocyte
[9] = Half life in cynomolgus monkey at 20 mg/kg, po measured on day 1 and 27 post dose by LC-MS/MS analysis; assay type: ADME, organism-based, Macaca fascicularis; conditions: in vivo
How it was run: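 Cynomolgus monkeys were dosed orally at 6, 12 and 20 mg/kg daily in a 4-week toxicity study. Blood was sampled from 0.5 to 24 h post dose on days 1 and 27. Individual profiles of parent and metabolite gave Tmax, Cmax, T1/2 and AUC0–24.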

Escherichia coli = assay: Genotoxicity in Escherichia coli in presence of S9 fraction by Ames test; assay type: toxicity; how it was run: as §2
Rattus norvegicus [10] = assay: In vivo inhibition of P38 MAPKalpha in Sprague-Dawley rat assessed as decrease in LPS-stimulated TNFalpha level in serum at 10 mg/kg, po pretreated for 1 hr followed by LPS addition measured after 2 hrs relative to control; assay type: functional
How it was run: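 Sprague–Dawley rats (8/group) were dosed orally with vehicle or 1, 3 or 10 mg/kg. LPS 0.1 mg/kg i.v. was given 1 h after dosing. Blood was collected 2 h later and serum TNFα measured. Inhibition was calculated relative to the mean of vehicle-treated animals.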

Lymphocyte [11] = assay: Clastogenicity in human lymphocytes in presence of S9 fraction by microneucleus test; assay type: toxicity, cell-based; how it was run: as §1
Homo sapiens [12] = species on record: Homo sapiens; assay: Inhibition of PDE4 in human U937 cells assessed as [3H]cAMP hydrolysis at 1 uM relative to control; assay type: cell-based
[13] = Drug uptake in LPS-stimulated female Lewis rat serum at 10 mg/kg, po pretreated for 5 hrs followed by LPS addition measured after 1.5 hrs post dose; assay type: ADME, organism-based; conditions: read-out: Drug uptake
How it was run: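 Female Lewis rats, n = 8/group, dosed orally at 10 mg/kg at 1, 3 or 5 h before LPS challenge. Serum aliquots taken 1.5 h after LPS were used to measure drug concentration.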

Saccharomyces cerevisiae = assay: Inhibition of yeast CK1 at 10 uM relative to control
[14] = AUC (0 to infinity) in Beagle dog at 40 mg/kg, po by LC-MS/MS analysis; assay type: ADME, organism-based, Canis lupus familiaris; design: dose 40 mg/kg, time infinity, route oral; conditions: in vivo
How it was run: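 Toxicokinetics from a maximum-tolerated-dose study in four Beagle dogs given 40 mg/kg orally. Plasma levels of both parent and its predominant metabolite were monitored.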

Rattus norvegicus [15] = assay: Antiarthritic activity in Lewis rat assessed as collagen oligomeric matrix protein level in serum at 25 mg/kg, po bid administered for 10 days (Rbv = 0.17 +/- 0.02 U/l); assay type: functional; how it was run: as §3
Rattus norvegicus [16] = assay: Toxicity in Sprague-Dawley rat assessed as dyspnea at 2000 mg/kg, po administered via gavage measured on day 1 and 2; assay type: organism-based; conditions: in vivo
[17] = AUC (0 to t) in mongrel dog at 30 mg/kg, po by LC-MS/MS analysis; assay type: ADME, organism-based, Canis lupus familiaris; conditions: in vivo
How it was run: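 Two mongrel dogs received a single oral dose of 30 mg/kg. Blood was sampled from 0.25 to 24 h and plasma parent concentrations were determined.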

Rattus norvegicus [18] = assay: Antiarthritic activity in Lewis rat assessed as decrease in collagen-induced arthritic score at 25 mg/kg, po bid administered for 10 days; assay type: functional, organism-based; how it was run: as §3
Rattus norvegicus [19] = assay: Toxicity in rat assessed as effect on central nervous system at 30 to 300 mg/kg, po administered as single dose; assay type: organism-based; conditions: in vivo
[20] = AUC (infinity) in human at 20 mg, po administered as single dose; assay type: ADME, organism-based; design: dose 20 mg, time infinity, route oral; conditions: in vivo
How it was run: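 Placebo-controlled, single-blind, randomized, consecutive-dosing study in healthy subjects given single oral doses, with 10 mg also given fasting and fed in a crossover. Plasma parent and active metabolite were measured predose and from 0.25 to 36 h post dose. PK parameters were derived from individual concentration–time profiles and reported as means.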

Liver [21] = assay: Drug metabolism in rat liver microsomes assessed as N-(4-(4-(4-fluorophenyl)-1-methyl-2-(methylsulfinyl)-1H-imidazol-5-yl)pyridin-2-yl)acetamide formation at 10 to 100 uM; assay type: ADME, microsome
How it was run: (§4)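 Test compound incubated at 10, 30 and 100 μM with liver microsomes from rat, Cynomolgus monkey or human, and metabolites monitored.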

Liver [22] = assay: Drug metabolism in human liver microsomes assessed as 4-(4-(4-fluorophenyl)-1-methyl-2-(methylsulfinyl)-1H-imidazol-5-yl)pyridin-2-amine formation at 10 to 100 uM; assay type: ADME, microsome; how it was run: as §4
Rattus norvegicus [23] = assay: Toxicity in Sprague-Dawley rat assessed as increase in hunched posture at 150 mg/kg, po administered via gavage for daily 28 days followed by 2 weeks off without dosing; assay type: organism-based; conditions: in vivo
[24] = target: T1, Mitogen-activated protein kinase 14; assay: Inhibition of p38MAPK alpha (unknown origin) at 10 uM relative to control
[25] = target: Mitogen-activated protein kinase 11 (Homo sapiens) (UniProt Q15759); assay: Inhibition of p38MAPK beta (unknown origin) at 10 uM relative to control
Sequence of Mitogen-activated protein kinase 11 (Homo sapiens) (Q15759 whole entry): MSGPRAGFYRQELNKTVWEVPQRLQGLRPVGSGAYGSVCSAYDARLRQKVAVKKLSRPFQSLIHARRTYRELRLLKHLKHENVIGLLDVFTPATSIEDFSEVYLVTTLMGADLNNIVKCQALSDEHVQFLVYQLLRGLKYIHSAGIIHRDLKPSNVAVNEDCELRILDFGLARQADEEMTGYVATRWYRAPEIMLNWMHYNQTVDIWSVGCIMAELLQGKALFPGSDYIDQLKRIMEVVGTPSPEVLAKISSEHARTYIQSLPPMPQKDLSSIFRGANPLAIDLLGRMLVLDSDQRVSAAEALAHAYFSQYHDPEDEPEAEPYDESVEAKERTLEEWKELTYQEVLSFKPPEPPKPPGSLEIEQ

## CC(=O)Nc1cc(-c2c(-c3ccc(F)cc3)nc([S+](C)[O-])n2C)ccn1 (stereo unspecified)
[1]
  IC50: 500 nM
Homo sapiens [2]
  inhibition: Dose-dependent effect
Mus musculus
  Activity: Active
Lymphocyte [3]
  Activity: Non-Toxic
Rattus norvegicus [4]
  Activity: Non-Toxic
[5]
  Cmax: 3.4 µM
Cynomolgus monkey
  Activity: Toxic
Homo sapiens [6]
  inhibition: 32%
Salmonella typhimurium
  Activity: Non-Toxic
Serum
  Drug uptake: 689 ng/mL
Rattus norvegicus [7]
  Activity: inactive
[8]
  Drug metabolism: Metabolite_Detected
[9]
  half-life: 4.8 h
Escherichia coli
  Activity: Non-Toxic
Rattus norvegicus [10]
  inhibition in vivo at 10 mg/kg: 96%
Lymphocyte [11]
  Activity: Non-Toxic
Homo sapiens [12]
  inhibition: 73%
[13]
  concentration at 1.5 h: 871 ng/mL
Saccharomyces cerevisiae
  inhibition: 97%
[14]
  AUC(0-inf): 120 µM·h
Rattus norvegicus [15]
  Activity: 0.08 U/L
Rattus norvegicus [16]
  Activity: Toxic
[17]
  AUC(0-t): 95 µM·h
Rattus norvegicus [18]
  Activity: Active
Rattus norvegicus [19]
  Activity: Non-Toxic
[20]
  AUC(0-inf): 2.24 µM·h
Liver [21]
  Drug metabolism: Metabolite_Detected
Liver [22]
  Drug metabolism: Metabolite_Detected
Rattus norvegicus [23]
  Activity: Toxic

## Cn1c([S+](C)[O-])nc(-c2ccc(F)cc2)c1-c1ccnc(N)c1 (stereo unspecified)
[24]
  inhibition: inactive
[25]
  inhibition: inactive
